Source: PubChem BioAssay (several laboratories)
Hck-Nef inh: blocks Nef-activated human Hck kinase | P08631 | Recombinant Hck-YEEI plus Nef, Z-Lyte FRET kinase assay | inhibition, % at 20 µM | 0.68% of 220,000 active | AID 463187;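 active means Hck-Nef kinase inhibition above about 50%, limit read from the data; inactive means inhibition below that limit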
Target sequence (P08631 whole entry, looked up): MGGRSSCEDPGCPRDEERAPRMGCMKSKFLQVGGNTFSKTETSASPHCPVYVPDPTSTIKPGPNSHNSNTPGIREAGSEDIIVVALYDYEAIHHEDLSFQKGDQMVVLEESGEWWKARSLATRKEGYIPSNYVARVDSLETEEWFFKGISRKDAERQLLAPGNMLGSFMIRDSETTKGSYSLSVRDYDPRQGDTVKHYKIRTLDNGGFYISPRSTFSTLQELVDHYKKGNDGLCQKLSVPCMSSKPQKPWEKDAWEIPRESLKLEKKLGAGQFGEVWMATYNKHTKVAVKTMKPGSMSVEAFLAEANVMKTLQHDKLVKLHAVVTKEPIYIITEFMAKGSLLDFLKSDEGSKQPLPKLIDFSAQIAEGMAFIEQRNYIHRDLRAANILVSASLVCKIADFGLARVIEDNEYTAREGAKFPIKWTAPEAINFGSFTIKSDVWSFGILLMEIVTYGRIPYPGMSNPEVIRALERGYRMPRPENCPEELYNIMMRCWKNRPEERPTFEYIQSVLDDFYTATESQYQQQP
Runt-SMMHC FRET: inhibitors of human RUNX1 Runt domain binding to CBFb-SMMHC; Cerulean-Runt/Venus-CBFb-SMMHC FRET ratio 530/480, 1 h; inhibition, % at 20 µM; 0.74% of 220,000 active;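 active means mean inhibition across duplicate retests at 20 µM reaching about 50%, limit read from the data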;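 further: inhibitors lower the FRET ratio by blocking Runt binding to CBFb-SMMHC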
Runt-CBFb FRET: blocks binding of human RUNX1 Runt domain to CBFb; Q01196+Q13951; Cerulean-Runt/Venus-CBFb FRET ratio 530/480, 1 h; inhibition, % at 20 µM; 0.46% of 220,000 active;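 active means inhibition over about 50% at 20 µM in the single-dose screen, limit read from the data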
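Schedule: protein complex preformed 1 h, compound exposure 1 h, room temperature, dark; test system: Cerulean-labeled Runt domain protein; amount: 100 nM per protein; buffer or medium: Tris 50 mM pH 7.5, KCl, K2SO4, 0.01% BSA; read-out: loss of energy transfer signal; detection: FRET fluorescence; controls: 5 µM unlabeled CBFb as full-inhibition high control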
RanGTP-Imp inh: inhibitors of RanGTP-importin-beta interaction, primary screen, biochemical, FRET, CFP-Ran, YFP-importin-beta, homogeneous. cell-free CFP-Ran/YFP-importin-beta FRET ratio. inhibition, % (concentration not given with the values). 1.1% of 300,000 active. AID 2216;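 active means more than half of the replicate wells show a fall in the fluorescence ratio signal beyond about 16%, limit read from the data, passing the limit was not always enough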
Hck Nef conf: confirmation of Hck-Nef kinase inhibitors | 28% of 1,300 active | shares compounds with Hck-Nef inh | calls only at 10 µM | Recombinant Hck-YEEI:Nef, Z-Lyte FRET kinase assay;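 active means average inhibition of at least 50%, with Z-scores no higher than 3 in both the phospho-tyrosine peptide and fluorescence counterscreens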
Of the large screens only hits and unclear results are named; the others gave an inactive call (follow-up assays come after a bar, where shown). This is a sample that favours compounds with a hit; in the whole collection about 1.7% have one here.

CCOC(=O)C1CCCN(c2cc(=O)n(Cc3ccc(F)cc3)c(=O)[nH]2)C1 (centres undefined)	none
COc1ccc(-c2cnnc(N/N=C/c3ccc(O)cc3)n2)cc1	Hck-Nef inh 71 | Hck Nef conf inactive
CCn1c2ccccc2c2c3ncc4cccn4c3ccc21	Hck-Nef inh 95, Runt-SMMHC FRET 88, RanGTP-Imp inh 68 | Hck Nef conf inactive
CCOC(=O)c1c(C)[nH]c(C)c1S(=O)(=O)NCc1ccccc1OCC	none (no result: Hck-Nef inh, Runt-SMMHC FRET, Runt-CBFb FRET)
CCOc1ccccc1N1CCN(C(=O)c2ccc(NS(=O)(=O)c3ccc4[nH]c(=O)[nH]c4c3)cc2)CC1	none (no result: Hck-Nef inh, Runt-SMMHC FRET, Runt-CBFb FRET)
COc1ccc(CCNC(=S)Nc2cccc(C)c2C)cc1	RanGTP-Imp inh 27
CC(=O)c1c(OC(=O)c2ccco2)c2ccccc2n1C	none
CN(C(=O)c1sc2nc(N3CCOCC3)c3c(c2c1N)CCCC3)c1ccccc1	Hck-Nef inh 53 | Hck Nef conf inactive
CCNC(=S)N/N=C/c1ccc(OCC(=O)Nc2ccc(OC)cc2)c(OC)c1	none
C=CCN(CC=C)C(=O)c1cc(Cl)ccc1[N+](=O)[O-]	Hck-Nef inh 64 | Hck Nef conf inactive
Cc1c(N=C2C=C(Br)C(=O)C(Br)=C2)c(=O)n(-c2ccccc2)n1C	Hck-Nef inh 50 (no result: RanGTP-Imp inh) | Hck Nef conf inactive
CCCOc1ccc2c(C)c(CC(=O)OC)c(=O)oc2c1	none
COc1ccc2cc(N=Cc3nc(-c4ccc(C)cc4)oc3O)cnc2c1	Hck-Nef inh 59 | Hck Nef conf inactive
OC(COc1ccc(Br)cc1)CN1CCC(Cc2ccccc2)CC1 (centres undefined)	none (no result: Hck-Nef inh, Runt-SMMHC FRET, Runt-CBFb FRET)
N#Cc1c(NC(=O)CSc2nnc(-c3ccncc3)n2CC2CCCO2)sc2c1CCCC2 (centres undefined)	none
Cc1c(O)ccc2cc(S(=O)(=O)c3ccccc3)c(=O)oc12	RanGTP-Imp inh 132 (no result: Hck-Nef inh, Runt-SMMHC FRET, Runt-CBFb FRET)
CCOC(=O)c1c(NC(=O)c2ccc(S(=O)(=O)N3CCOCC3)cc2)sc2c1CCN(C)C2	none
CCN1C(=O)/C(=C\c2ccc(-c3ccc([N+](=O)[O-])cc3OC)o2)SC1=Nc1cccc(C(=O)O)c1	Hck-Nef inh 70 | Hck Nef conf inactive
CCOc1ccc(CCNC(=O)c2cccc(S(=O)(=O)N3CCCCC3)c2)cc1OCC	none (no result: Hck-Nef inh, Runt-SMMHC FRET, Runt-CBFb FRET)
Cc1ccc(S(=O)(=O)N(C)S(=O)(=O)c2ccc(C#N)cc2)cc1	none (no result: Hck-Nef inh, Runt-SMMHC FRET, Runt-CBFb FRET)
CCS/C(N)=N/N=C/c1cc(C)ccc1O	Hck-Nef inh 51 | Hck Nef conf inactive
CCCn1c(=NC(=O)c2ccco2)c(C(=O)OCC)cc2c(=O)n3ccccc3nc21	Hck-Nef inh 63, Runt-SMMHC FRET 56, RanGTP-Imp inh 116 | Hck Nef conf inactive
O=c1ccc2[n+]([O-])c3ccc(O)cc3oc-2c1	Hck-Nef inh 51, RanGTP-Imp inh inconclusive | Hck Nef conf inactive
CC1=C(C(=O)Nc2cc(C)ccn2)C(c2ccc(C)cc2)C2=C(CCCC2=O)N1 (centres undefined)	Runt-SMMHC FRET 51
Cc1ccc(C(=O)OCc2nnc(-c3ccccc3)o2)cc1S(=O)(=O)N1CCOCC1	none (no result: Hck-Nef inh, Runt-SMMHC FRET, Runt-CBFb FRET)
COc1cc(/C=C2\CCCc3c2nc2ccccc2c3C(=O)O)cc(Br)c1O	none (no result: Hck-Nef inh, Runt-SMMHC FRET, Runt-CBFb FRET)
CCOC(=O)N1CCc2c(sc3nc4n(c(=O)c23)N=C(c2ccc(OC)cc2)CS4)C1	Hck-Nef inh 77 | Hck Nef conf active
Cc1cc(C)c2nc(NC(=O)c3cccc(S(=O)(=O)N4CCc5ccccc54)c3)sc2c1	none
CCCN1C(=O)/C(=c2\sc3nc(=O)c(Cc4ccc(C)cc4)nn3c2=O)c2ccccc21	Hck-Nef inh 52 | Hck Nef conf inactive
O=C1COc2ccc(C(=O)CSc3nc4ccccc4c(=O)n3-c3ccc(Cl)c(Cl)c3)cc2N1	Hck-Nef inh 64 | Hck Nef conf inactive
CC1=C(C)CC(C(=O)NCc2cccc(Cl)c2)C(C(=O)O)C1 (centres undefined)	none (no result: Hck-Nef inh, Runt-SMMHC FRET, Runt-CBFb FRET)
COc1cc(NS(=O)(=O)c2ccc(NC(=S)NC(=O)/C=C/c3ccco3)cc2)ncn1	Hck-Nef inh 91 | Hck Nef conf active
CCN(CC)c1cc(NCCO)c([N+](=O)[O-])c2nonc12	Hck-Nef inh 56 | Hck Nef conf inactive
O=C(Nc1nn[nH]n1)c1cc(-c2ccc(Cl)c(Cl)c2Cl)nc2ccccc12	Hck-Nef inh 119 | Hck Nef conf inactive
